Test results reported in ChEMBL document CHEMBL2146434, “Synthesis and biological evaluation of new amino acid and dipeptide derivatives of neocryptolepine as anticancer agents” (J Med Chem, 2012).

How the values were obtained:
[1] = test system: Lewis lung carcinoma cell line; assay: Antineoplastic activity against mouse LLC cells xenografted in C57BL/6 mouse assessed as tumor growth inhibition at 50 mg/kg/day, ip administered on day 9 to day 13 of tumor implantation measured on day 18; assay type: functional; details: route intraperitoneal, read-out: TGI
Outline: (§1)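 Mice bore Lewis lung carcinoma (LLC) inoculated subcutaneously and received test agents intraperitoneally at 15–50 mg kg⁻¹ day⁻¹ from day 9 or day 10. A single 100 mg/kg cyclophosphamide dose was the cytostatic control. Tumor growth was followed as the group median, and TGI% was calculated from medians versus untreated controls. Significance was tested by nonparametric Kruskal–Wallis multiple comparison, p < 0.05.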

[2] = test system: Lewis lung carcinoma cell line; assay: Antineoplastic activity against mouse LLC cells xenografted in C57BL/6 mouse assessed as tumor growth inhibition at 25 mg/kg/day, ip administered on day 9 to day 13 of tumor implantation measured on day 14; assay type: functional; details: route intraperitoneal, read-out: TGI; outline: as §1
[3] = Solubility of the compound in water; assay type: physicochemical; details: buffer
Mus musculus [4] = assay: Toxicity in C57BL/6 mouse xenografted with mouse LLC cells at 25 to 50 mg/kg/day, ip administered on day 9 to day 13 of tumor implantation; assay type: organism-based; parameters: route intraperitoneal; details: in vivo
Outline: (§2)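 Mouse Lewis lung carcinoma (LLC) cells inoculated sc into mice. Daily dosing from day 9: 15 mg kg⁻¹ day⁻¹ through day 13 or 30 mg kg⁻¹ day⁻¹ through day 12; 25 or 50 mg kg⁻¹ day⁻¹ through day 13. Route is given as ip in tables and text but sc in figure legends. Body weight monitored for loss alongside tumor growth. Single 100 mg/kg cyclophosphamide dose as cytostatic control.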

Mus musculus [5] = assay: Toxicity in C57BL/6 mouse xenografted with mouse LLC cells assessed as body weight loss at 25 mg/kg/day, sc administered on day 9 to day 13 of tumor implantation; assay type: organism-based; parameters: route subcutaneous; details: in vivo
Outline: (§3)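 Body weight was tracked in C57BL/6 mice bearing subcutaneously inoculated LLC during therapy given daily from day 9 to day 13. A single 100 mg/kg dose of cyclophosphamide served as the cytostatic control group.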

[6] = test system: Lewis lung carcinoma cell line; assay: Antineoplastic activity against mouse LLC cells xenografted in C57BL/6 mouse assessed as tumor growth inhibition at 50 mg/kg/day, ip administered on day 9 to day 13 of tumor implantation measured on day 21; assay type: functional; details: route intraperitoneal, read-out: TGI; outline: as §1
MCF7 = assay: Cytotoxicity against human MCF7 cells after 72 hrs by SRB assay; assay type: functional, cell-based; details: MCF7, 72 h
Outline: (§4)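 IC50 is the compound concentration giving 50% inhibition of cell proliferation. It was determined on normal mouse BALB/3T3 fibroblasts and on human A549, MCF-7 and LoVo cancer lines, with doxorubicin hydrochloride and DiMIQ as reference compounds.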

Mus musculus [7] = assay: Toxicity in C57BL/6 mouse xenografted with mouse LLC cells assessed as body weight loss at 15 mg/kg/day, sc administered on day 9 to day 13 of tumor implantation; assay type: organism-based; parameters: route subcutaneous; details: in vivo; outline: as §3
[8] = test system: Lewis lung carcinoma cell line; assay: Antineoplastic activity against mouse LLC cells xenografted in C57BL/6 mouse assessed as tumor growth inhibition at 25 mg/kg/day, ip administered on day 9 to day 13 of tumor implantation measured on day 23; assay type: functional; details: route intraperitoneal, read-out: TGI; outline: as §1
[9] = test system: Lewis lung carcinoma cell line; assay: Antineoplastic activity against mouse LLC cells xenografted in C57BL/6 mouse assessed as tumor growth inhibition at 50 mg/kg/day, ip administered on day 9 to day 13 of tumor implantation measured on day 14; assay type: functional; details: route intraperitoneal, read-out: TGI; outline: as §1
[10] = test system: Lewis lung carcinoma cell line; assay: Antineoplastic activity against mouse LLC cells xenografted in C57BL/6 mouse assessed as tumor growth inhibition at 50 mg/kg/day, ip administered on day 9 to day 13 of tumor implantation measured on day 23; assay type: functional; details: route intraperitoneal, read-out: TGI; outline: as §1
Mus musculus [11] = assay: Toxicity in C57BL/6 mouse xenografted with mouse LLC cells assessed as body weight loss at 30 mg/kg/day, sc administered on day 9 to day 12 of tumor implantation; assay type: organism-based; parameters: route subcutaneous; details: in vivo; outline: as §2
KB = assay: Cytotoxicity against human KB cells after 72 hrs by SRB assay; assay type: functional, cell-based
[12] = Octanol-water partition coefficient, log P of the compound in citric buffer at pH 2.5 by spectrophotometric analysis; assay type: physicochemical
Outline: (§5)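 Octanol–water partitioning, with log P defined as log(C_octanol/C_water). Compound in the aqueous phase was measured spectrophotometrically, and octanol content was obtained by subtracting the supernatant concentration from the total. Values are the mean of two independent experiments, each run in triplicate.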

[13] = Dissociation constant, pKa of the compound in PBS buffer at 5 uM at pH 2 to 10 by UV-spectrophotometric analysis; assay type: physicochemical
Outline: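 UV spectrophotometric titration at a final compound concentration of 5 μM. At this concentration the absorbance–concentration relationship stayed linear. pKa was read from spectral changes across pH.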

[14] = test system: Lewis lung carcinoma cell line; assay: Antineoplastic activity against mouse LLC cells xenografted in C57BL/6 mouse assessed as tumor growth inhibition at 50 mg/kg/day, ip administered on day 9 to day 13 of tumor implantation measured on day 16; assay type: functional; details: route intraperitoneal, read-out: TGI; outline: as §1
A549 = assay: Cytotoxicity against human A549 cells after 72 hrs by SRB assay; assay type: functional, cell-based; details: A549, 72 h; outline: as §4
[15] = test system: Lewis lung carcinoma cell line; assay: Antineoplastic activity against mouse LLC cells xenografted in C57BL/6 mouse assessed as tumor growth inhibition at 25 mg/kg/day, ip administered on day 9 to day 13 of tumor implantation measured on day 11; assay type: functional; details: route intraperitoneal, read-out: TGI; outline: as §1
[16] = test system: Lewis lung carcinoma cell line; assay: Antineoplastic activity against mouse LLC cells xenografted in C57BL/6 mouse assessed as tumor growth inhibition at 25 mg/kg/day, ip administered on day 9 to day 13 of tumor implantation measured on day 18; assay type: functional; details: route intraperitoneal, read-out: TGI; outline: as §1
[17] = Octanol-water partition coefficient, log P of the compound in PBS buffer at pH 7.4 by spectrophotometric analysis; assay type: physicochemical; outline: as §5
[18] = Toxicity in human erythrocytes assessed as hemolysis at 0.3 mM after 30 mins by spectrophotometric analysis; assay type: cell-based, Erythrocyte; details: read-out: Activity
Outline: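 Human erythrocyte suspension under isotonic conditions (pH 7.4, hematocrit 50%). Compound added across a concentration series and incubated 30 min at 37 °C before hemolysis was scored. Mean ± SD of three individual determinations. Statistics by Mann–Whitney U test, p < 0.05.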

[19] = test system: Lewis lung carcinoma cell line; assay: Antineoplastic activity against mouse LLC cells xenografted in C57BL/6 mouse assessed as tumor growth inhibition at 25 mg/kg/day, ip administered on day 9 to day 13 of tumor implantation measured on day 21; assay type: functional; details: route intraperitoneal, read-out: TGI; outline: as §1
Mus musculus [20] = assay: Toxicity in C57BL/6 mouse xenografted with mouse LLC cells assessed as body weight loss at 15 mg/kg/day, ip administered on day 9 to day 13 of tumor implantation; assay type: organism-based; parameters: route intraperitoneal; details: in vivo; outline: as §3
Mus musculus [21] = assay: Toxicity in C57BL/6 mouse xenografted with mouse LLC cells assessed as body weight loss at 50 mg/kg/day, sc administered on day 9 to day 13 of tumor implantation; assay type: organism-based; parameters: route subcutaneous; details: in vivo; outline: as §2
LoVo = assay: Cytotoxicity against human LoVo cells after 72 hrs by SRB assay; assay type: functional, cell-based; outline: as §4
[22] = test system: Lewis lung carcinoma cell line; assay: Antineoplastic activity against mouse LLC cells xenografted in C57BL/6 mouse assessed as tumor growth inhibition at 25 mg/kg/day, ip administered on day 9 to day 13 of tumor implantation measured on day 16; assay type: functional; details: route intraperitoneal, read-out: TGI; outline: as §1
Mus musculus [23] = assay: Toxicity in C57BL/6 mouse xenografted with mouse LLC cells assessed as body weight loss at 30 mg/kg/day, ip administered on day 9 to day 12 of tumor implantation; assay type: organism-based; parameters: route intraperitoneal; details: in vivo; outline: as §2
[24] = test system: Lewis lung carcinoma cell line; assay: Antineoplastic activity against mouse LLC cells xenografted in C57BL/6 mouse assessed as tumor growth inhibition at 50 mg/kg/day, ip administered on day 9 to day 13 of tumor implantation measured on day 11; assay type: functional; details: route intraperitoneal, read-out: TGI; outline: as §1
[25] = test system: Lewis lung carcinoma cell line; assay: Antineoplastic activity against mouse LLC cells xenografted in C57BL/6 mouse assessed as tumor growth inhibition at 100 mg/kg/day measured on day 16; details: 384 h, read-out: TGI
[26] = test system: Lewis lung carcinoma cell line; assay: Antineoplastic activity against mouse LLC cells xenografted in C57BL/6 mouse assessed as tumor growth inhibition at 100 mg/kg/day measured on day 19; details: 456 h, read-out: TGI
[27] = test system: Lewis lung carcinoma cell line; assay: Antineoplastic activity against mouse LLC cells xenografted in C57BL/6 mouse assessed as tumor growth inhibition at 100 mg/kg/day measured on day 11; details: 264 h, read-out: TGI
[28] = test system: Lewis lung carcinoma cell line; assay: Antineoplastic activity against mouse LLC cells xenografted in C57BL/6 mouse assessed as tumor growth inhibition at 100 mg/kg/day measured on day 12; details: 288 h, read-out: TGI
[29] = test system: Lewis lung carcinoma cell line; assay: Antineoplastic activity against mouse LLC cells xenografted in C57BL/6 mouse assessed as tumor growth inhibition at 100 mg/kg/day measured on day 21; details: 504 h, read-out: TGI
[30] = test system: Lewis lung carcinoma cell line; assay: Antineoplastic activity against mouse LLC cells xenografted in C57BL/6 mouse assessed as tumor growth inhibition at 100 mg/kg/day measured on day 18; details: 432 h, read-out: TGI
[31] = test system: Lewis lung carcinoma cell line; assay: Antineoplastic activity against mouse LLC cells xenografted in C57BL/6 mouse assessed as tumor growth inhibition at 100 mg/kg/day measured on day 17; details: 408 h, read-out: TGI
[32] = test system: Lewis lung carcinoma cell line; assay: Antineoplastic activity against mouse LLC cells xenografted in C57BL/6 mouse assessed as tumor growth inhibition at 100 mg/kg/day measured on day 23; details: 552 h, read-out: TGI
[33] = test system: Lewis lung carcinoma cell line; assay: Antineoplastic activity against mouse LLC cells xenografted in C57BL/6 mouse assessed as tumor growth inhibition at 100 mg/kg/day measured on day 24; details: 576 h, read-out: TGI
[34] = test system: Lewis lung carcinoma cell line; assay: Antineoplastic activity against mouse LLC cells xenografted in C57BL/6 mouse assessed as tumor growth inhibition at 100 mg/kg/day measured on day 14; details: 336 h, read-out: TGI

Cc1c2c3cc(NC(=O)CNC(=O)CN)ccc3nc-2n(C)c2ccccc12.Cl.Cl
inhibition in vivo at 50 mg/kg/day [1]: 38.3%
inhibition in vivo at 25 mg/kg/day [2]: 31.8%
solubility [3]: soluble
Activity (Mus musculus [4]): Non-toxic
Activity (Mus musculus [5]): <= 15%
inhibition in vivo at 50 mg/kg/day [6]: 29.3%
IC50 (MCF7): 2700 nM
Activity (Mus musculus [7]): <= 15%
inhibition in vivo at 25 mg/kg/day [8]: 35.8%
inhibition in vivo at 50 mg/kg/day [9]: 62.6%
inhibition in vivo at 50 mg/kg/day [10]: 42.9%
Activity (Mus musculus [11]): <= 15%
IC50 (KB): 4650 nM
logP [12]: -1.9
pKa at 5 µM [13]: 7.5
inhibition in vivo at 50 mg/kg/day [14]: 52.2%
IC50 (A549): 900 nM
inhibition in vivo at 25 mg/kg/day [15]: 37.4%
inhibition in vivo at 25 mg/kg/day [16]: 22.4%
logD [17]: -0.2
hemolysis at 0.5 h, 300 µM [18]: 9.97%
inhibition in vivo at 25 mg/kg/day [19]: 28%
Activity (Mus musculus [20]): <= 15%
Activity (Mus musculus [21]): <= 15%
IC50 (LoVo): 730 nM
inhibition in vivo at 25 mg/kg/day [22]: 27.2%
Activity (Mus musculus [23]): <= 15%
inhibition in vivo at 50 mg/kg/day [24]: 46.9%

O=P1(N(CCCl)CCCl)NCCCO1 (stereo not drawn) [CYCLOPHOSPHAMIDE ANHYDROUS]
inhibition in vivo at 100 mg/kg/day [25]: 31.9%
inhibition in vivo at 100 mg/kg/day [26]: 40%
inhibition in vivo at 100 mg/kg/day [27]: 49.8%
inhibition in vivo at 100 mg/kg/day [28]: 24.1%
inhibition in vivo at 100 mg/kg/day [29]: 21.3%
inhibition in vivo at 100 mg/kg/day [30]: 12.5%
inhibition in vivo at 100 mg/kg/day [31]: 37%
inhibition in vivo at 100 mg/kg/day [32]: 30.4%
inhibition in vivo at 100 mg/kg/day [33]: 0%
inhibition in vivo at 100 mg/kg/day [34]: 36.8%
